The source of these data is ChEMBL document CHEMBL3351945, “Effect of dehydroepiandrosterone derivatives on the activity of 5α-reductase isoenzymes and on cancer cell line PC-3” (Bioorg Med Chem, 2014).

One data set relates to PC-3. The experiment in a line: (§1) Cytotoxicity against human PC3 cells assessed as growth inhibition at 50 uM after 48 hrs by SRB assay. The data set is classed as functional. The essentials: (§2)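 PC-3 cells (NCI) were grown in RPMI-1640 with 10% FBS, 2 mM L-glutamine, antibiotics/amphotericin B and 1% nonessential amino acids at 37 °C in 5% CO2. Viability exceeded 95% (trypan blue). Cells were seeded at 5000–10000/well, given 24 h, then exposed 48 h to 50 µM compound. Cells were fixed in cold TCA, stained with 0.4% SRB and read at 515 nm after Tris solubilization. Inhibition = 100 − (sample/vehicle absorbance × 100).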
Background: In SRB staining, fixed cells bind dye roughly in proportion to their protein.

Data set [1] in a line: Cytotoxicity against Swiss mouse primary peritoneal macrophages assessed as growth inhibition at 50 uM after 48 hrs by MTT assay. Particulars: for growth inhibition (GI): peritoneal macrophage cell, 48 h, 50 µM; for inhibition at 48 h, 50 µM: Swiss, primary peritoneal macrophages, read-out: GI.
The target in data set [2] is T1, 3-oxo-5-alpha-steroid 4-dehydrogenase 2 (Homo sapiens, UniProt P31213).
T1 sequence (P31213 whole entry): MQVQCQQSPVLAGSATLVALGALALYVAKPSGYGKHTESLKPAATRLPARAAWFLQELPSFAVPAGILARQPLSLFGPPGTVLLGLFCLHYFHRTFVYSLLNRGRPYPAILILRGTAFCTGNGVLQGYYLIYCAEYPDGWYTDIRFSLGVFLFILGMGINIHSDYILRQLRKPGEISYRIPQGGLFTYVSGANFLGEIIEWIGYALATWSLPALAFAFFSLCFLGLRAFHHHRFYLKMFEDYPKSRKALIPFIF
Put plainly: Inhibition of human prostate 5alpha-reductase type 2 assessed as conversion of [3H]testosterone to dihydrotestosterone. Also noted: species or system Prostate gland. The gist of the method:
(§3)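 Each reaction contained 1 mM DTT in 40 mM sodium phosphate, 2 nM [3H]T and 2 mM NADPH. Type 1 ran at pH 8.0 with 6.31 µM T added and 90 µg solubilized rat liver microsomal protein. Type 2 ran at pH 6.5 with 50 µg human prostate membrane protein. Inhibitors were tested at 1e-11–1e-3 M, in duplicate, 60 min at 37.5 °C. Reactions were stopped with dichloromethane, DHT separated by TLC and radioscanned, and IC50 taken from inhibition curves.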

For data set [3], the target named is T2, 3-oxo-5-alpha-steroid 4-dehydrogenase 1 (Rattus norvegicus, UniProt P24008).
T2 sequence (P24008 whole entry): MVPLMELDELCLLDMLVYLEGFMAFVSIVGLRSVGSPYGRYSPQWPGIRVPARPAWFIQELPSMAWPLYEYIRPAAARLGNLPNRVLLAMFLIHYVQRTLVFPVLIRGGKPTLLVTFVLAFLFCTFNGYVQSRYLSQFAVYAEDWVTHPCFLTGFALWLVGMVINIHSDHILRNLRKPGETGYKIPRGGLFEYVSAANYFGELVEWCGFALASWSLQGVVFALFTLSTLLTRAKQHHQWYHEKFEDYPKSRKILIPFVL
The experiment in a line: Inhibition of rat liver 5alpha-reductase type 1 assessed as conversion of [3H]testosterone to dihydrotestosterone. The essentials:
as §3

A short description of data set [4]: as §1. It counts as functional. Particulars: PC-3, 48 h, read-out: GI. The gist of the method:
as §2

The structures appear in SMILES notation. The source made the active and inactive calls. No cut-off for these calls is given here.

The term IC50 denotes the concentration that gives 50% inhibition.

As for `C[C@]12CC[C@H](OC(=O)C3CCCCCC3)CC1=CC[C@@H]1[C@@H]2CC[C@]2(C)C(n3ccnc3)=C(C=O)C[C@@H]12`, the “growth inhibition (GI)” value in the data set on PC-3 was “inactive”. Moreover, the “growth inhibition (GI)” value in data set [1] is listed as “Non-toxic”. The IC50 entry in data set [2] was “Not Active”; in data set [3] (read-out: IC50), 320 µM.
Turning to `CC(=O)O[C@H]1CC[C@@]2(C)C(=CC[C@@H]3[C@@H]2CC[C@]2(C)C(n4ccnc4)=C(C=O)C[C@@H]32)C1`, the inhibition of growth at 50 µM in data set [4] was 56.5%. Besides, the inhibition at 48 h, 50 µM in data set [1] amounted to 36.2%. Also, the IC50 result in data set [2] and in data set [3] was “Not Active” in each case.
On to `C[C@]12CC[C@H](OC(=O)C3CC3)CC1=CC[C@@H]1[C@@H]2CC[C@]2(C)C(Cl)=C(C=O)C[C@@H]12`, for which the “growth inhibition (GI)” value with PC-3 is “inactive”. For the same compound, the “growth inhibition (GI)” value in data set [1] is recorded as “Non-toxic”. The IC50 is 3.2 nM in data set [2] (read-out: IC50) and “Not Active” in data set [3].
As to `CC(C)(C)NC(=O)[C@H]1CC[C@H]2[C@@H]3CC[C@H]4NC(=O)C=C[C@]4(C)[C@H]3CC[C@]12C` [FINASTERIDE], the “growth inhibition (GI)” value in the data set on PC-3 was “inactive”. In addition, the “growth inhibition (GI)” value in data set [1] was “Non-toxic”. Moreover, the 50% inhibitory concentration (IC50) in data set [3] (read-out: IC50) is 630 µM.
For the compound `CC(=O)O[C@H]1CC[C@@]2(C)C(=CC[C@@H]3[C@@H]2CC[C@]2(C)C(Cl)=C(C=O)C[C@@H]32)C1`, in the data set with PC-3, the “growth inhibition (GI)” value was “inactive”. The “growth inhibition (GI)” value in data set [1] was “Non-toxic”. For the same compound, the IC50 in data set [2] (read-out: IC50) is 50 nM; in data set [3] it was “Not Active”.
With `C[C@]12CC[C@H](OC(=O)C3CCCC3)CC1=CC[C@@H]1[C@@H]2CC[C@]2(C)C(Cl)=C(C=O)C[C@@H]12`, the “growth inhibition (GI)” value with PC-3 is “inactive”. Also, the “growth inhibition (GI)” value in data set [1] is given as “Non-toxic”. Also, the IC50 in data set [2] (read-out: IC50) is 50 nM; in data set [3] it was “Not Active”.
Take `C[C@]12CC[C@H](OC(=O)c3ccc(Br)cc3)CC1=CC[C@@H]1[C@@H]2CC[C@]2(C)C(n3ccnc3)=C(C=O)C[C@@H]12`: the inhibition of growth at 50 µM in data set [4] was found to be 100%. Also, the inhibition at 48 h, 50 µM in data set [1] came out at 40.3%. For the same compound, the IC50 result is “Not Active” in data set [2] and 94.5 µM in data set [3] (read-out: IC50).
In the case of `C[C@]12CC[C@H](OC(=O)C3CCCCCC3)CC1=CC[C@@H]1[C@@H]2CC[C@]2(C)C(Cl)=C(C=O)C[C@@H]12`, in the data set with PC-3, the “growth inhibition (GI)” value is “inactive”. For the same compound, in data set [1], the “growth inhibition (GI)” value is reported as “Non-toxic”. Besides, the IC50 in data set [2] (read-out: IC50) is 15 nM; in data set [3], “Not Active”.
Consider `C[C@]12CC[C@H](OC(=O)c3ccc(F)cc3)CC1=CC[C@@H]1[C@@H]2CC[C@]2(C)C(n3ccnc3)=C(C=O)C[C@@H]12`, for which the inhibition of growth at 50 µM in data set [4] turned out to be 100%. The inhibition at 48 h, 50 µM in data set [1] was 30.1%. For the same compound, the values for the concentration for half-maximal inhibition (IC50) entry in data set [2] and in data set [3] (read-out: IC50) were “Not Active” and 320 µM, respectively.
For the compound `C[C@]12CC[C@H](OC(=O)C3CCCC3)CC1=CC[C@@H]1[C@@H]2CC[C@]2(C)C(n3ccnc3)=C(C=O)C[C@@H]12`, the “growth inhibition (GI)” value in the data set on PC-3 was “inactive”. Moreover, the “growth inhibition (GI)” value in data set [1] is given as “Non-toxic”. The IC50 result in data set [2] was “Not Active”; in data set [3] (read-out: IC50), 265 µM.
For `C[C@]12CC[C@H](OC(=O)C3CCCCC3)CC1=CC[C@@H]1[C@@H]2CC[C@]2(C)C(Cl)=C(C=O)C[C@@H]12`, the “growth inhibition (GI)” value in the data set with PC-3 was “inactive”. Besides, the “growth inhibition (GI)” value in data set [1] is recorded as “Non-toxic”. In addition, the IC50 in data set [2] (read-out: IC50) was 8 nM; in data set [3], “Not Active”.
As to `CC(=O)N1CCN(c2ccc(OCC3COC(Cn4ccnc4)(c4ccc(Cl)cc4Cl)O3)cc2)CC1` (stereo not given) [KETOCONAZOLE], the inhibition of growth at 50 µM in data set [4] was determined as 85.4%. For the same compound, the inhibition at 48 h, 50 µM in data set [1] is 41.5%. In data set [2], the IC50 result is recorded as “Not Active”.
As for `C[C@]12CC[C@H](OC(=O)C3CCCCC3)CC1=CC[C@@H]1[C@@H]2CC[C@]2(C)C(n3ccnc3)=C(C=O)C[C@@H]12`, the “growth inhibition (GI)” value in the data set on PC-3 was “inactive”. Besides, the “growth inhibition (GI)” value in data set [1] is “Non-toxic”. In addition, the half-inhibitory concentration (IC50) entry in data set [2] was “Not Active”; in data set [3] (read-out: IC50), 300 µM.
On to `C[C@]12CC[C@H](OC(=O)C3CCC3)CC1=CC[C@@H]1[C@@H]2CC[C@]2(C)C(Cl)=C(C=O)C[C@@H]12`, for which the “growth inhibition (GI)” value in the data set with PC-3 is “inactive”. Moreover, in data set [1], the “growth inhibition (GI)” value was “Non-toxic”. In addition, the results for the half-maximal inhibitory concentration (IC50) in data set [2] (read-out: IC50) and in data set [3] were 13 nM and “Not Active”, respectively.
On to `C[C@]12CC[C@H](OC(=O)c3ccc(I)cc3)CC1=CC[C@@H]1[C@@H]2CC[C@]2(C)C(n3ccnc3)=C(C=O)C[C@@H]12`, for which the “growth inhibition (GI)” value in the data set with PC-3 was “inactive”. In data set [1], the “growth inhibition (GI)” value is reported as “Non-toxic”. Also, the half-maximal inhibitory concentration (IC50) result in data set [2] is “Not Active”; in data set [3] (read-out: IC50) it was 300 µM.
`C[C@]12CC[C@H](OC(=O)C3CCC3)CC1=CC[C@@H]1[C@@H]2CC[C@]2(C)C(n3ccnc3)=C(C=O)C[C@@H]12`: in the data set on PC-3, the “growth inhibition (GI)” value is “inactive”. Besides, the “growth inhibition (GI)” value in data set [1] was “Non-toxic”. The IC50 result in data set [2] is “Not Active”; in data set [3] (read-out: IC50), 250 µM.
For the compound `C[C@]12CC[C@H](OC(=O)C3CC3)CC1=CC[C@@H]1[C@@H]2CC[C@]2(C)C(n3ccnc3)=C(C=O)C[C@@H]12`, the inhibition of growth at 50 µM in data set [4] came to 100%. In data set [1], the inhibition at 48 h, 50 µM is 41.5%. Moreover, the IC50 entry in data set [2] was “Not Active”; in data set [3] (read-out: IC50) it was 200 µM.
For `C[C@]12CC[C@H](OC(=O)c3ccc(Cl)cc3)CC1=CC[C@@H]1[C@@H]2CC[C@]2(C)C(n3ccnc3)=C(C=O)C[C@@H]12`, in that order: 98.2%, 29.2%, “Not Active” and 100 µM.
